Assay results as given in ChEMBL document CHEMBL1135354, “Synthesis and activity of a novel class of tribasic macrocyclic antibiotics: the triamilides” (2002).
Values after ≈ are worked out from the molar mass of the structure shown.

Experiments:
Type in all cases: functional
Pasteurella multocida [1] = assay: Minimum inhibitory concentration required to inhibit growth of Pasteurella multocida in vitro by microdilution method.
In short: (§1)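 Broth microdilution per NCCLS; E. coli 51A0150 (poultry lung) and P. multocida 59A0067 (turkey). Overnight BHI plate colonies suspended in saline to OD625 0.09 (0.5 McFarland), diluted 1:100 in BHI broth; final ~5×10^5 cfu/mL against 2-fold serial dilutions in BHI broth.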

Pasteurella multocida [2] = assay: Effective dose required to inhibit Pasteurella multocida infection model in mouse by subcutaneous administration
In short: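 Mice infected intranasally with P. multocida (respiratory disease model); drug given subcutaneously 0.5 h post-infection at 5–80 mg/kg. ED50 derived from number of surviving mice 4 days after infection.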

Escherichia coli = assay: In vitro minimum inhibitory concentration required to inhibit growth of Escherichia coli.; in short: as §1
[3] = Pasteurella multocida, read-out: MIC
[4] = Pasteurella multocida, sc, read-out: ED50

| MIC (Pasteurella multocida [1]; [3]) | MIC (Escherichia coli; Escherichia coli) | MIC (Pasteurella multocida [1]) | MIC (Escherichia coli) | Compound | ED50 (Pasteurella multocida [2]; [4]) | ED50 (Pasteurella multocida [2]) |
| --- | --- | --- | --- | --- | --- | --- |
| < 0.1 µg/mL | 0.39 µg/mL (≈ 0.469 µM) | – | – | CC[C@H]1OC(=O)[C@H](C)[C@@H](O[C@H]2C[C@@](C)(OC)[C@@](O)(CN3CCCCC3)[C@H](C)O2)[C@H](C)[C@@H](O[C@@H]2O[C@H](C)C[C@H](N(C)C)[C@H]2O)[C@](C)(O)C[C@@H](C)CN[C@H](C)[C@@H](O)[C@]1(C)O | 40 mg/kg | – |
| 0.05 µg/mL (≈ 0.0613 µM) | 0.78 µg/mL (≈ 0.956 µM) | – | – | CC[C@H]1OC(=O)[C@H](C)[C@@H](O[C@H]2C[C@@](C)(OC)[C@@](O)(Cn3ccnn3)[C@H](C)O2)[C@H](C)[C@@H](O[C@@H]2O[C@H](C)C[C@H](N(C)C)[C@H]2O)[C@](C)(O)C[C@@H](C)CN[C@H](C)[C@@H](O)[C@]1(C)O | 23 mg/kg | – |
| 0.2 µg/mL (≈ 0.24 µM) | 3.13 µg/mL (≈ 3.75 µM) | – | – | CC[C@H]1OC(=O)[C@H](C)[C@@H](O[C@H]2C[C@@](C)(OC)[C@@](O)(CN3CCOCC3)[C@H](C)O2)[C@H](C)[C@@H](O[C@@H]2O[C@H](C)C[C@H](N(C)C)[C@H]2O)[C@](C)(O)C[C@@H](C)CN[C@H](C)[C@@H](O)[C@]1(C)O | 49 mg/kg | – |
| < 0.1 µg/mL | 1.56 µg/mL (≈ 1.84 µM) | – | – | CC[C@H]1OC(=O)[C@H](C)[C@@H](O[C@H]2C[C@@](C)(OC)[C@@](O)(CNCC(F)(F)F)[C@H](C)O2)[C@H](C)[C@@H](O[C@@H]2O[C@H](C)C[C@H](N(C)C)[C@H]2O)[C@](C)(O)C[C@@H](C)CN[C@H](C)[C@@H](O)[C@]1(C)O | 46 mg/kg | – |
| < 0.1 µg/mL | 0.39 µg/mL (≈ 0.476 µM) | – | – | CCCCNC[C@@]1(O)[C@H](C)O[C@@H](O[C@H]2[C@H](C)[C@@H](O[C@@H]3O[C@H](C)C[C@H](N(C)C)[C@H]3O)[C@](C)(O)C[C@@H](C)CN[C@H](C)[C@@H](O)[C@](C)(O)[C@@H](CC)OC(=O)[C@@H]2C)C[C@@]1(C)OC | 23 mg/kg | – |
| – | – | < 0.1 µg/mL | 0.78 µg/mL (≈ 0.968 µM) | CC[C@H]1OC(=O)[C@H](C)[C@@H](O[C@H]2C[C@@](C)(OC)[C@@](O)(CN(C)CC)[C@H](C)O2)[C@H](C)[C@@H](O[C@@H]2O[C@H](C)C[C@H](N(C)C)[C@H]2O)[C@](C)(O)C[C@@H](C)CN[C@H](C)[C@@H](O)[C@]1(C)O (stereo in doubt; 8i) | – | 7.2 mg/kg |
| – | 0.39 µg/mL (≈ 0.484 µM) | 0.1 µg/mL (≈ 0.124 µM) | – | CC[C@H]1OC(=O)[C@H](C)[C@@H](O[C@H]2C[C@@](C)(OC)[C@@](O)(CN(C)CC)[C@H](C)O2)[C@H](C)[C@@H](O[C@@H]2O[C@H](C)C[C@H](N(C)C)[C@H]2O)[C@](C)(O)C[C@@H](C)CN[C@H](C)[C@@H](O)[C@]1(C)O (stereo in doubt; 10g) | < 5 mg/kg | – |
